Results from ChEMBL document CHEMBL4689842, “EUbOPEN Chemogenomics Library wave 1” (2021).

Test system: HEK-293T
Assay: Multiplex assay against HEK293T;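 as to Population Tubulin-Different-Phenotype (%): share of the cells with healthy nuclei that show this phenotype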
Type: toxicity, cell-based
Settings: human
How it was run: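 At seeding, live cells were stained with Hoechst33342, BioTracker Green Microtubule Cytoskeleton Dye, MitoTracker Red and Annexin V Alexa Fluor 680. After compound addition they were imaged on a CQ1 microscope at 37°C and 5% CO2, and CellPathfinder machine-learning gating sorted them into Hoechst high-intensity objects or normal cells, with normal cells further split into healthy, pyknosed or fragmented nuclei and pyknosed cells into mitotic or apoptotic. Tubulin, mitochondrial-mass and membrane-permeability phenotypes are given as per cents of cells with healthy nuclei.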

[1] = 12 h, 1 µM, compound concentration 1 uM, replicate 1
[2] = 12 h, 1 µM, compound concentration 1 uM, replicate 2
[3] = 12 h, 10 µM, compound concentration 10 uM, replicate 1
[4] = 12 h, 10 µM, compound concentration 10 uM, replicate 2
[5] = 24 h, 1 µM, compound concentration 1 uM, replicate 1
[6] = 24 h, 1 µM, compound concentration 1 uM, replicate 2
[7] = 24 h, 10 µM, compound concentration 10 uM, replicate 1
[8] = 24 h, 10 µM, compound concentration 10 uM, replicate 2
[9] = 48 h, 1 µM, compound concentration 1 uM, replicate 1
[10] = 48 h, 1 µM, compound concentration 1 uM, replicate 2
[11] = 48 h, 10 µM, compound concentration 10 uM, replicate 1
[12] = 48 h, 10 µM, compound concentration 10 uM, replicate 2

CC(=O)c1cc(-c2cc(C(=O)NC3CC3)ccc2C)c2ncccn12
Population Apoptotic (%) [1]: 51% | Population Fragmented Nuclei (%) [1]: 11% | Population Healthy Nuclei (%) [1]: 27% | Population Hoechst High Intensity Objects (%) [1]: 12% | Population Membrane Permeable-Phenotype (%) [1]: 3% | Population Mitochondria Different-Phenotype (%) [1]: 59% | Population Mitotic Cells (%) [1]: 48% | Population Normal (%) [1]: 87% | Population Pyknosed Nuclei (%) [1]: 61% | Population Tubulin-Different-Phenotype (%) [1]: 36% | Total Cell Count [1]: 275 | Population Apoptotic (%) [2]: 16% | Population Fragmented Nuclei (%) [2]: 1% | Population Healthy Nuclei (%) [2]: 48% | Population Hoechst High Intensity Objects (%) [2]: 3% | Population Membrane Permeable-Phenotype (%) [2]: 5% | Population Mitochondria Different-Phenotype (%) [2]: 17% | Population Mitotic Cells (%) [2]: 83% | Population Normal (%) [2]: 96% | Population Pyknosed Nuclei (%) [2]: 49% | Population Tubulin-Different-Phenotype (%) [2]: 21% | Total Cell Count [2]: 271 | Population Apoptotic (%) [3]: 50% | Population Fragmented Nuclei (%) [3]: 12% | Population Healthy Nuclei (%) [3]: 29% | Population Hoechst High Intensity Objects (%) [3]: 15% | Population Membrane Permeable-Phenotype (%) [3]: 4% | Population Mitochondria Different-Phenotype (%) [3]: 81% | Population Mitotic Cells (%) [3]: 49% | Population Normal (%) [3]: 84% | Population Pyknosed Nuclei (%) [3]: 58% | Population Tubulin-Different-Phenotype (%) [3]: 39% | Total Cell Count [3]: 265 | Population Apoptotic (%) [4]: 22% | Population Fragmented Nuclei (%) [4]: 6% | Population Healthy Nuclei (%) [4]: 31% | Population Hoechst High Intensity Objects (%) [4]: 4% | Population Membrane Permeable-Phenotype (%) [4]: 5% | Population Mitochondria Different-Phenotype (%) [4]: 38% | Population Mitotic Cells (%) [4]: 77% | Population Normal (%) [4]: 95% | Population Pyknosed Nuclei (%) [4]: 62% | Population Tubulin-Different-Phenotype (%) [4]: 21% | Total Cell Count [4]: 199 | Population Apoptotic (%) [5]: 51% | Population Fragmented Nuclei (%) [5]: 15% | Population Healthy Nuclei (%) [5]: 31% | Population Hoechst High Intensity Objects (%) [5]: 13% | Population Membrane Permeable-Phenotype (%) [5]: 2% | Population Mitochondria Different-Phenotype (%) [5]: 42% | Population Mitotic Cells (%) [5]: 48% | Population Normal (%) [5]: 86% | Population Pyknosed Nuclei (%) [5]: 52% | Population Tubulin-Different-Phenotype (%) [5]: 26% | Total Cell Count [5]: 305 | Population Apoptotic (%) [6]: 10% | Population Fragmented Nuclei (%) [6]: 5% | Population Healthy Nuclei (%) [6]: 65% | Population Hoechst High Intensity Objects (%) [6]: 2% | Population Membrane Permeable-Phenotype (%) [6]: 1% | Population Mitochondria Different-Phenotype (%) [6]: 16% | Population Mitotic Cells (%) [6]: 89% | Population Normal (%) [6]: 97% | Population Pyknosed Nuclei (%) [6]: 29% | Population Tubulin-Different-Phenotype (%) [6]: 25% | Total Cell Count [6]: 349 | Population Apoptotic (%) [7]: 46% | Population Fragmented Nuclei (%) [7]: 18% | Population Healthy Nuclei (%) [7]: 31% | Population Hoechst High Intensity Objects (%) [7]: 17% | Population Membrane Permeable-Phenotype (%) [7]: 0% | Population Mitochondria Different-Phenotype (%) [7]: 76% | Population Mitotic Cells (%) [7]: 53% | Population Normal (%) [7]: 82% | Population Pyknosed Nuclei (%) [7]: 49% | Population Tubulin-Different-Phenotype (%) [7]: 38% | Total Cell Count [7]: 280 | Population Apoptotic (%) [8]: 28% | Population Fragmented Nuclei (%) [8]: 7% | Population Healthy Nuclei (%) [8]: 51% | Population Hoechst High Intensity Objects (%) [8]: 3% | Population Membrane Permeable-Phenotype (%) [8]: 4% | Population Mitochondria Different-Phenotype (%) [8]: 33% | Population Mitotic Cells (%) [8]: 71% | Population Normal (%) [8]: 96% | Population Pyknosed Nuclei (%) [8]: 41% | Population Tubulin-Different-Phenotype (%) [8]: 30% | Total Cell Count [8]: 233 | Population Apoptotic (%) [9]: 44% | Population Fragmented Nuclei (%) [9]: 15% | Population Healthy Nuclei (%) [9]: 43% | Population Hoechst High Intensity Objects (%) [9]: 14% | Population Membrane Permeable-Phenotype (%) [9]: 10% | Population Mitochondria Different-Phenotype (%) [9]: 22% | Population Mitotic Cells (%) [9]: 55% | Population Normal (%) [9]: 85% | Population Pyknosed Nuclei (%) [9]: 41% | Population Tubulin-Different-Phenotype (%) [9]: 28% | Total Cell Count [9]: 343 | Population Apoptotic (%) [10]: 8% | Population Fragmented Nuclei (%) [10]: 6% | Population Healthy Nuclei (%) [10]: 78% | Population Hoechst High Intensity Objects (%) [10]: 4% | Population Membrane Permeable-Phenotype (%) [10]: 4% | Population Mitochondria Different-Phenotype (%) [10]: 6% | Population Mitotic Cells (%) [10]: 91% | Population Normal (%) [10]: 95% | Population Pyknosed Nuclei (%) [10]: 14% | Population Tubulin-Different-Phenotype (%) [10]: 21% | Total Cell Count [10]: 595 | Population Apoptotic (%) [11]: 57% | Population Fragmented Nuclei (%) [11]: 24% | Population Healthy Nuclei (%) [11]: 24% | Population Hoechst High Intensity Objects (%) [11]: 17% | Population Membrane Permeable-Phenotype (%) [11]: 1% | Population Mitochondria Different-Phenotype (%) [11]: 63% | Population Mitotic Cells (%) [11]: 42% | Population Normal (%) [11]: 82% | Population Pyknosed Nuclei (%) [11]: 51% | Population Tubulin-Different-Phenotype (%) [11]: 36% | Total Cell Count [11]: 280 | Population Apoptotic (%) [12]: 17% | Population Fragmented Nuclei (%) [12]: 6% | Population Healthy Nuclei (%) [12]: 58% | Population Hoechst High Intensity Objects (%) [12]: 3% | Population Membrane Permeable-Phenotype (%) [12]: 5% | Population Mitochondria Different-Phenotype (%) [12]: 29% | Population Mitotic Cells (%) [12]: 82% | Population Normal (%) [12]: 96% | Population Pyknosed Nuclei (%) [12]: 35% | Total Cell Count [12]: 284
